Published values from different studies.
Protocols differ between the studies behind these lines.
Target: Mitogen-activated protein kinase 3 (MAPK3, Homo sapiens, UniProt P27361)

SMILES	effect on	technique	concentration	remaining binding
CN(c1nccc(-c2cnn3ncccc23)n1)C1CC1	binding	–	1 µM	89%
O=C(c1ccc(Nc2ncc(Cl)c(-c3cc4ccccc4s3)n2)cc1)N1CCC(N2CCCC2)CC1	binding	competition with immobilised ligand	1 µM	97%
C[C@@H]1CCN(c2nccc(-c3cnn4ncccc34)n2)C1	binding	–	1 µM	83%
COc1cnc(Nc2cccc(S(N)(=O)=O)c2)nc1N1CCN(c2ccccc2)CC1	binding	competition with immobilised ligand	1 µM	100%
c1cncc(-c2cccc(Nc3nccc(NC4CCCCC4)n3)c2)c1	binding	competition with immobilised ligand	10 µM	100%
COc1cc(-c2cn(C3CCc4ccccc4N(CC(F)(F)F)C3=O)nn2)ccc1-n1ccc(C)n1 (centres unmarked)	cell-free assay	competition with immobilised ligand	1 µM	100%
CN(CCCC(F)(F)F)c1nccc(-c2cnn3ncccc23)n1	binding	–	1 µM	97%
COc1cnc(Nc2cccc(S(N)(=O)=O)c2)nc1N1CCN(c2ccccc2)C(=O)C1	binding	competition with immobilised ligand	1 µM	100%
N#Cc1ccccc1CSc1nnc2c(n1)[nH]c1ccccc12	binding	competition with immobilised ligand	10 µM	89%
O=C(Nc1cccnn1)N1CC(C/C=C/c2cncc(Oc3ccc(C(F)(F)F)cn3)n2)C1	cell-free assay	competition with immobilised ligand	1 µM	99%
Nc1ncc2c(n1)-c1c([nH]c3ccc(C#CC4CC4)cc13)CCCC2	binding	competition with immobilised ligand	1 µM	100%
O=C(Nc1c[nH]nc1C(=O)NC1CCNCC1)c1cc(F)cc(F)c1	binding	competition with immobilised ligand	1 µM	100%
C[C@H](c1cccc(C#N)c1)n1cc(Cl)cc(C(N)=O)c1=N	cell-free assay	competition with immobilised ligand	1 µM	97%
C=CC(=O)N1CCC(C(=O)NCC(=O)N2CCN(c3nc(-c4cnc(N)nc4C(F)F)nc(N4CCOCC4)n3)CC2)CC1	binding	competition with immobilised ligand	1 µM	100%
O=C(NCCCN1CCOCC1)c1ccc(Nc2ncc(Cl)c(-c3ccc(Cl)s3)n2)cc1	binding	competition with immobilised ligand	1 µM	100%
C[C@@H]1CN(c2ccc3ncc(-c4ccc5[nH]nc(C6CC6)c5c4)n3n2)C[C@H](C)O1	binding	competition with immobilised ligand	0.5 µM	100%
O=C(NCCCN1CCOCC1)c1ccc(Nc2nccc(-c3cc4ccccc4s3)n2)cc1	binding	competition with immobilised ligand	1 µM	100%
O=C(O)[C@@H]1[C@@H](Cn2nnc3ccccc3c2=O)CC[C@H]1C(=O)c1ccc(OCCC2CCOCC2)cc1	cell-free assay	competition with immobilised ligand	1 µM	100%
COc1ccnn2ncc(-c3ccnc(N(C)C)n3)c12	binding	–	1 µM	92%
c1ccc(N2CCN(Cc3nc4ccccc4[nH]3)CC2)nc1	binding	competition with immobilised ligand	1 µM	100%
Cc1cnn2ncc(-c3ccnc(N(C)C)n3)c2c1	binding	–	1 µM	100%
Cn1cc(Cl)c2c(Oc3c(F)cc(Nc4cc(Cl)nc(N)n4)cc3F)ccnc21	cell-free assay	competition with immobilised ligand	0.1 µM	98%
CN(C)c1ncc(F)c(-c2cnn3ncccc23)n1	binding	–	1 µM	91%
C[C@@H]1CN(c2cc(-c3nn(C)c4ccc(OC5(C)CC5)cc34)ncn2)C[C@H](C)O1	cell-free assay	competition with immobilised ligand	1 µM	100%
N[C@@H]1CCN(c2nccc(-c3cnn4ncccc34)n2)C1	binding	–	1 µM	91%
COc1ncc2cc3ccccc3nc2c1C#N	cell-free assay	competition with immobilised ligand	5 µM	93%
